Screening data: PubChem BioAssay, several laboratories
Only some compounds are listed: those with a hit (about 5.8% of all), similar ones and a draw of the others.
PLK1 inh – inhibitors of human PLK1 kinase; recombinant PLK1 kinase, TR-FRET peptide phosphorylation; AID 619; 0.53% of 97,000 active; inhibition, % at 10 µM;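 active = inhibition of 50% or more in the single-concentration screen; inactive = inhibition below 50%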;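 note: 0% = DMSO max control and 100% = H-89 dihydrochloride min control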
Target sequence (P53350 whole entry, looked up): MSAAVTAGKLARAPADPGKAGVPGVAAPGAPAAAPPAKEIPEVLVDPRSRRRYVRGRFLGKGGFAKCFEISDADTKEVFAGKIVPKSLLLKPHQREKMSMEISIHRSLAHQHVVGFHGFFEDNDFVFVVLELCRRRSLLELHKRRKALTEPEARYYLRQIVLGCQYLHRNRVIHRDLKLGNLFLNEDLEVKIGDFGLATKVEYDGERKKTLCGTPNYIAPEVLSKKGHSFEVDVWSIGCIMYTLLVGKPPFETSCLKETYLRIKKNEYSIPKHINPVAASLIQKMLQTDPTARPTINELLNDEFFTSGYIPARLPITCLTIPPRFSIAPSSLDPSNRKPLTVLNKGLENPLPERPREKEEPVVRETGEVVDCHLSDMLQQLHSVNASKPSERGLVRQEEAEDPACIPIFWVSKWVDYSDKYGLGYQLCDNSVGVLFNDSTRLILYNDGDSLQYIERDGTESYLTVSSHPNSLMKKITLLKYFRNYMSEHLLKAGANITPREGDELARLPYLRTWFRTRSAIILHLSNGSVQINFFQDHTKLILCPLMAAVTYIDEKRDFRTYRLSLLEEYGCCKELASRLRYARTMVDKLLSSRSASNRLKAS
Rev-RRE block – disrupts HIV-1 Rev binding to RRE RNA | Rev peptide-RRE RNA binding, FRET | inhibition, % at 8 µM | 0.79% of 97,000 active | AID 704;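 active = inhibition above the screen-wide mean plus 3 SD, cut at about 35% in these data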;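 note: 0% = median DMSO wells and 100% = median Neomycin B control wells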
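Material: labelled RRE RNA duplex and labelled Rev peptide / Buffer or medium: HEPES pH 7.5 salt buffer with EDTA / Compound dosing: single point, 8 µM final nominal compound concentration / Benchmarks: DMSO low control, neomycin B high control / Timing: 5 min preincubation and 15 min binding, 25 °C / Technique: FRET fluorescence readout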
PLK1 PBD inh – Plk1 (human) PBD binding inhibition | inhibition, %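 (tested at about 20 µM)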 | Plk1 PBD phosphopeptide binding, fluorescence polarization | AID 693 | 0.13% of 97,000 active | P53350; in the data active = inhibition above about 34%, passing the limit was not always enough
Pyk2 oligo antag – blocks oligomerization of human Pyk2 in cells; Q14289; Q293 cells, Pyk2 FERM NanoBiT luminescence; stronger effect = lower value; z-score (the deposit names both 25 µM and 10 µM); 0.83% of 99,000 active; AID 1347419;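 active = Z-score of -3 or lower, scaled per plate to the spread of control and sample wells; inactive = z-score above -3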;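 note: negative z-score means lost luminescence so less FERM oligomerization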
FAK inh – FAK (human) kinase inhibition. Q05397. biochemical FAK kinase activity assay. inhibition, %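 (tested at 7 µM)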. 0.84% of 97,000 active; in the data active = inhibition above about 19%;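 note: 0% = DMSO and 100% = reference compound high control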
Cav32 inh – human Cav3.2 channel inhibition, primary screen; O95180; Cav3.2-expressing cells, Fluo-4 calcium fluorescence FDSS; stronger effect = lower value; B-score at 10 µM; 4% of 100,000 active; AID 449739;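 active = single-dose well whose peak fluorescence ratio is a statistical outlier from its plate by either plate-standardised score or position-corrected B-score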
* marks the source's active call; other numbers are inactive results; . = no result given; [ ] = another dose, or the depositor's remark.

SMILES	PLK1 inh	Rev-RRE block	PLK1 PBD inh	Pyk2 oligo antag	FAK inh	Cav32 inh
Cc1ccc(Cn2c(SCC(=O)N/N=C/c3ccc(C)o3)nc3ccccc32)cc1	18.7	4.5	-28.7	-1.02	2.6	-10.1*
COc1ccc(-c2nnc(NC(=O)c3ccc(S(=O)(=O)N4CCc5ccccc5C4)cc3)o2)cc1	-12.2	2.0	-5.3	-2.78	-5.3	.
O=C(CSc1nc(N2CCCCC2)nc(N2CCCCC2)n1)c1ccccc1	-3.0	7.4	-0.7	-0.99	-4.6	-4.22*
c1csc(C(c2nnnn2C2CCCCC2)N2CCN(c3nc4ccccc4s3)CC2)c1 (stereo unspecified)	-8.2	6.8	2.5	-1.15	-3.2	-3.8*
COc1ccc(/C=N/Nc2ncc(-c3ccccc3)cn2)c(OC)c1	-11.4	3.7	-5.9	-0.92	40.4*	-0.699
Cc1ccc(C2CC(C(F)(F)F)n3ncc(C(=O)NCc4ccco4)c3N2)cc1 (stereo unspecified)	4.4	1.9	7.5	0.2	-5.8	-5.76*
Cc1cccc(C)c1NC(=O)C(c1ccc(Cl)cc1Cl)N1CCCCC1 (stereo unspecified)	-9.8	11.6	-15.2	-1.03	-5.8	-5.04*
O=C(NCC(c1ccco1)N1CCN(c2ccc(F)cc2)CC1)OCc1ccccc1 (stereo unspecified)	.	.	.	-3.03*	.	.
Cc1nn(Cc2c(F)c(F)c(F)c(F)c2F)c(C)c1NC(=O)c1ccc(COc2ccc(F)cc2)o1	-9.8	2.4	8.6	-0.31	2.5	-4.91*
CCCNc1nc2c(c(=O)n(C)c(=O)n2C)n1Cc1ccc(F)cc1	2.1	-0.4	-4.5	.	5.1	0.398
COc1ccc(CNc2oc(COc3ccccc3)nc2C#N)cc1	9.7	16.8	-6.2	0.28	-0.8	.
CN(C(=O)COC(=O)c1ccccc1Nc1ccccc1)C1CCS(=O)(=O)C1 (stereo unspecified)	-14.0	5.7	-13.1	0.26	1.5	0.0607
NC(=O)NC(c1ccccc1)c1cccc2ccccc12 (stereo unspecified)	-3.2	12.0	-2.8	-0.83	1.5	0.536
CCCc1cc(=O)n2c([nH]c3ccccc32)c1C#N	-23.1	2.2	7.6	0.86	-1.9	-0.223
Cc1oc(=O)c(NC(=O)c2ccccc2)cc1C(=O)c1ccccc1	-7.0	-0.6	-13.5	-0.12	3.2	-0.396
CCc1nnc(NC(=O)c2ccc(S(=O)(=O)N3CCCCC3C)cc2)s1 (stereo unspecified)	-1.5	3.0	10.7	-0.62	10.9	0.0725
O=C(Nc1ccc2c(c1)C(=O)N(c1ccccc1)C2=O)C1CCCO1 (stereo unspecified)	-9.7	1.2	18.2	-0.25	-0.9	.
O=c1c2cn[nH]c2nc(SCc2ccc3c(c2)OCCO3)n1-c1ccccc1	12.8	-2.5	15.9	-3.7*	2.5	-3.42
C=CCOc1c(Cl)cc(C2NC(=O)NC(C)=C2C(=O)OC)cc1Cl (stereo unspecified)	3.8	13.6	-22.2	-2.43	3.9	-1.53
CN(Cc1ccccc1)c1oc(COc2ccccc2F)nc1C#N	69.2*	18.6	-13.0	.	-1.4	-4.53*
O=C(/C=C/c1ccccc1)NC(NC(=S)Nc1cccc(Cl)c1)C(Cl)(Cl)Cl (stereo unspecified)	-12.8	12.5	23.3	-2.12	6.3	-1.64
COc1ccc(C2C=C(c3ccccc3)Nc3nc(NC(C)=O)nn32)cc1 (stereo unspecified)	-5.0	42.4*	4.9	.	2.6	-0.155
O=C(Nc1ccn(Cc2ccccc2F)n1)c1ccc(COc2ccc(Br)cc2)cc1	-11.2	8.9	-39.6	1.15	-0.3	-4.61*
COc1cc([C@@H]2c3cc4c(cc3[C@@H](O)[C@@H](CO)[C@@H]2CO)OCO4)cc(OC)c1O[Si](C)(C)C(C)(C)C	.	.	.	.	.	-1
O=C(CCC1N=C2c3ccccc3N=C(SCc3ccccc3Cl)N2C1=O)NCc1ccco1 (stereo unspecified)	-6.2	0.7	-8.4	0.68	0.4	-4.19*
Cc1cc(Oc2ccccc2)nc(OCC#N)n1	-6.6	6.8	9.2	-0.22	5.7	-0.242
CCCCc1cc(=O)oc2cc(OCC(=O)N(CC)CC)c(Cl)cc12	.	.	.	.	.	-3.06*
COc1cccc(/C=N/NC(=O)CSc2nnc(C)n2-c2ccccc2)c1O	-11.9	1.4	-10.3	0.79	4.8	.
Cc1c(C(=O)NCC2COc3ccccc3O2)oc2ccc(S(=O)(=O)N3CC(C)CC(C)C3)cc12 (stereo unspecified)	-20.8	2.2	0.1	-0.5	0.3	-3.9*
Cc1cccnc1NC(=O)C1CCN(S(=O)(=O)c2cccs2)CC1	-7.9	9.0	-9.3	0.44	-1.2	0.995
